Measured values taken from ChEMBL document CHEMBL1143320, “Benzyldihydroxyoctenone, a novel anticancer agent, induces apoptosis via mitochondrial-mediated pathway in androgen-sensitive LNCaP prostate cancer cells” (Bioorg Med Chem Lett, 2009).
Active and inactive are the calls of the source.

Tests used:
Format in all cases: functional, cell-based
LNCaP [1] = experiment: Induction of apoptosis in human LNCAP cells assessed as inhibition of DHT-induced PSA protein expression at 30 uM after 24 hrs by Western blot
Method in brief: (§1)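 LNCaP cells were grown 48 h in RPMI 1640 with 10% FBS, then exposed 24 h to compound given in ethanol. This was followed by 2 h with or without DHT (0.1 and 1 nM). Lysate protein was measured by BCA, run on SDS–PAGE and blotted to nitrocellulose. Blots were probed with primary and peroxidase-conjugated secondary antibodies, with chemiluminescent detection.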

LNCaP [2] = experiment: Cell cycle arrest in human LNCAP cells assessed as accumulation at subG1 phase at 30 uM by flow cytometry; settings: TDE = time-dependent effect
Method in brief: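 LNCaP cells exposed for various times, then fixed nuclei stained with propidium iodide. DNA content read by flow cytometry, 10,000 nuclei per sample. Sub-G1 fraction reported as means ± SD of three separate experiments.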

LNCaP [3] = experiment: Induction of apoptosis in human LNCAP cells assessed as PARP cleavage at 30 uM after 24 hrs by Western blot
Method in brief: (§2)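 Cells were treated for various times and total cell lysates prepared. Lysates were resolved on 8–14% polyacrylamide gels and immunoblotted with an antibody to each protein, with b-actin as internal control.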

LNCaP [4] = experiment: Induction of apoptosis in human LNCAP cells assessed as inhibition of PSA mRNA transcription at 30 uM after 24 hrs by RT-PCR
Method in brief: (§3)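 Cells were treated as for the blots (24 h compound, then DHT 1.0 nM or none). Total RNA (2 µg) was reverse-transcribed and AR and PSA were quantified by real-time PCR. Relative levels were calculated by the comparative threshold cycle method, with GAPDH as housekeeping gene.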

LNCaP [5] = experiment: Induction of apoptosis in human LNCAP cells assessed as inhibition of PSA mRNA transcription at 30 uM after 24 hrs by RT-PCR in presence of DHT; method in brief: as §3
LNCaP [6] = experiment: Induction of apoptosis in human LNCAP cells assessed as decrease in procaspase-9 expression at 30 uM after 24 hrs by Western blot; method in brief: as §2
LNCaP [7] = experiment: Induction of apoptosis in human LNCAP cells assessed as decrease in Bcl2 levels at 30 uM after 48 hrs by Western blot; method in brief: as §2
LNCaP [8] = experiment: Induction of apoptosis in human LNCAP cells assessed as inhibition of PSA protein expression at 30 uM by Western blot; settings: TDE = time-dependent effect
LNCaP [9] = experiment: Induction of apoptosis in human LNCAP cells assessed as decrease in procaspase-8 expression at 30 uM after 24 hrs by Western blot; method in brief: as §2
LNCaP [10] = experiment: Induction of apoptosis in human LNCAP cells assessed as inhibition of DHT-induced AR protein expression at 30 uM after 24 hrs by Western blot; method in brief: as §1
LNCaP [11] = experiment: Induction of apoptosis in human LNCAP cells assessed as decrease in Bcl-XL levels at 30 uM after 24 hrs by Western blot; method in brief: as §2
LNCaP [12] = experiment: Induction of apoptosis in human LNCAP cells assessed as increase in mitochondrial cytochrome C release at 30 uM after 24 hrs by Western blot; method in brief: as §2
LNCaP [13] = experiment: Induction of apoptosis in human LNCAP cells assessed as DNA fragmentation at 30 uM by TUNEL assay
Method in brief: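 Cells were treated for the indicated times, then fixed and permeabilized. They were stained with fluorescent TUNEL reagent and analysed by flow cytometry for DNA fragmentation.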

LNCaP [14] = experiment: Induction of apoptosis in human LNCAP cells assessed as procaspase-8 cleavage at 30 uM by Western blot; settings: TDE = time-dependent effect; method in brief: as §2
LNCaP [15] = experiment: Induction of apoptosis in human LNCAP cells assessed as inhibition of AR mRNA transcription at 30 uM after 24 hrs by RT-PCR in presence of DHT; method in brief: as §3
LNCaP [16] = experiment: Induction of apoptosis in human LNCAP cells assessed as procaspase-3 cleavage at 30 uM after 24 hrs by Western blot; method in brief: as §2
LNCaP [17] = experiment: Induction of apoptosis in human LNCAP cells assessed as inhibition of AR mRNA transcription at 30 uM after 24 hrs by RT-PCR; method in brief: as §3
LNCaP [18] = experiment: Induction of apoptosis in human LNCAP cells assessed as inhibition of AR protein expression at 30 uM by Western blot; settings: TDE = time-dependent effect

Measured: Activity

C/C=C(\Cc1ccccc1)C(=O)CC(O)CCO (stereo not drawn)
active: LNCaP [1] | LNCaP [2] tde | LNCaP [3] | LNCaP [4] | LNCaP [5] | LNCaP [6] | LNCaP [7] | LNCaP [8] tde | LNCaP [9] | LNCaP [10] | LNCaP [11] | LNCaP [12] | LNCaP [13] | LNCaP [14] tde | LNCaP [15] | LNCaP [16] | LNCaP [17] | LNCaP [18] tde
